Compounds with a hit are over-represented: about 2.1% of the library has one in this group of screens.
Xi reactivation: activators of X-chromosome reactivation in mouse fibroblasts | XiGFP mouse fibroblasts, % GFP-positive cells imaging, 3 d; cells co-treated with 5-aza-dC sensitizer; scaled so ellipticine positive control = 100% | activation, % at 7.58 µM | hit rate 0.055% among 360,000 | AID 743238;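 active means mean normalized replicate activation at least 10% and every replicate at or above 10%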;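 further: 0% = median of on-plate neutral control wells and 100% = ellipticine 6 µM median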
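System: 68-5-11 XiGFP fibroblast line; Timing: 3 days compound exposure; Compound dosing: one concentration, pinned; Benchmarks: positive control ellipticine, 6 µM final; Buffer or medium: DMEM containing 5-aza-dC.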
Statin myotox sup: suppression of simvastatin myotoxicity | hit rate 0.78% among 330,000 | C2C12 myotubes + simvastatin, ATP luminescence, 48 h; scaled: DMSO 0, geranylgeraniol control 100 | rescue of ATP level, % at 7.49 µM;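 active means mean ATP rescue above about 67%, or every replicate alone reaching that limit, limit read from the data, passing the limit was not always enough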;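 further: myotubes were challenged with 10 µM simvastatin during compound exposure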
DENV2 CPE: inhibitors of DENV2 cytopathic effect. DENV2-infected cells, cytopathic effect rescue, plate reader. CPE inhibition, % at 9.99 µM. hit rate 1.7% among 350,000; in the data active means CPE inhibition above about 20%, passing the limit was not always enough; tested in BHK-21 cells;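 further: 0% = median of neutral control wells and 100% = median of positive control wells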
Cneo AK release: Cryptococcus neoformans lysis via adenylate kinase release; lysis activity, % at 15 µM; hit rate 0.2% among 360,000; C. neoformans lysis, adenylate kinase release luminescence, 4 h; normalised: neutral wells 0, clomiphene wells 100;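 active means mean lysis activity across replicates of at least 80%, whatever share of replicates individually reach that level; inactive means mean lysis activity below 80%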
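Assay system: C. neoformans cells. Amount: yeast cell density of 5 × 10^6 cells/mL. Technique: AK luminescence. Buffer or medium: YPD. Times: static 4 h at 37 °C with compound, 1 h detection. Dosing: single-point compound dose. Read-out: lysis from increased AK signal.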
* marks the source's active call; other numbers are inactive results; ? = inconclusive; nt = not tested or not shown; ! = not active in a repeat.

SMILES	Xi reactivation	Statin myotox sup	DENV2 CPE	Cneo AK release
COc1ccc2c3c([nH]c2c1)[C@H](CO)N(CC1CC1)CC31CCN(C(=O)c2ccc(F)cc2)CC1	0	nt	-1	nt
C[C@@H]1CN([C@@H](C)CO)C(=O)Cc2cc(NS(=O)(=O)c3ccccc3)ccc2O[C@@H]1CN(C)S(C)(=O)=O	0	-17	24*	0
O[C@H]1CN(CC2CCCCC2)[C@@H](c2ccc(Cl)cc2)C[C@@H]1n1cc(C2CC2)nn1	1	3	45*	16
CSc1ccc(S(=O)(=O)Nc2ccc(F)cc2)cc1	nt	93*	nt	nt
O=C(C1=C[C@H](c2ccc3c(c2)OCO3)C[C@H](OCc2ccc(CO)cc2)O1)N1CCN(Cc2ccc3c(c2)OCO3)CC1	0	5	59*!	-9
CC(C)(C)NC(=S)N1CCC(C(=O)c2ccc(Cl)cc2)CC1	0	1	21*	19
COc1ccc(NC(=O)Nc2ccc3c(c2)C(=O)N([C@H](C)CO)C[C@H](C)[C@H](CN(C)C(=O)NC(C)C)OCCCC[C@H](C)O3)cc1	0	nt	33*	-5
COc1ccccc1C1NC(c2ccccc2OC)C(C)C(=O)C1C (stereo not given)	nt	1	nt	2
C[C@@H]1CCCCO[C@H](CN(C)C(=O)Nc2ccc(F)cc2)[C@H](C)CN([C@H](C)CO)C(=O)c2cc(NS(=O)(=O)c3cccs3)ccc2O1	-1	10	68*	-1
COc1ccc(Cl)cc1NC(=O)COC(C)=O	0	nt	2	nt
CN(C)CCNc1nc2sc3c(c2c(=O)n1-c1ccc(F)cc1)CCCCC3	0	nt	26*	nt
CC(C)NC(=O)N(C)C[C@H]1OCCCC[C@@H](C)Oc2ccc(NS(=O)(=O)c3cccs3)cc2C(=O)N([C@H](C)CO)C[C@@H]1C	1	nt	-7	-2
CNC[C@H]1OCCCC[C@@H](C)Oc2ccc(NC(=O)NC(C)C)cc2C(=O)N([C@H](C)CO)C[C@@H]1C	0	nt	-1	-1
C[C@H](CO)N1C[C@H](C)[C@H](CN(C)Cc2ccccc2)OCCCC[C@H](C)Oc2ccc(NC(=O)NC3CCCCC3)cc2C1=O	-1	nt	29*	-1
COc1ccc(C#Cc2ccc3c(c2)O[C@H](CN(C)C(=O)Nc2cccc(OC)c2)[C@H](C)CN([C@@H](C)CO)S3(=O)=O)cc1	-1	73*	?	86*
CCCN1CCC(=O)N([C@H](COc2ccccc2)Cc2ccccc2)CC1	0	18	-3	-2
CCNC(=O)[C@@H]1N[C@@H]2c3ccc(-c4cccc(C(=O)N(C)C)c4)c(=O)n3C[C@@H]2[C@H]1CO	0	-3	0	-1
Cc1ccc(S(=O)(=O)N(C)C[C@@H]2Oc3ccc(NC(=O)NC4CCCCC4)cc3CC(=O)N([C@@H](C)CO)C[C@@H]2C)cc1	-1	-86	35*	-1
CCOC(=O)c1[nH]c2ccc(Br)cc2c1NC(=O)CCN1CCN(C(=O)OCC)CC1	nt	104*	nt	-3
CCC(=O)Nc1ccc2c(c1)C(=O)N(C)C[C@H](OC)[C@H](C)CN(C(C)=O)[C@@H](C)CO2	0	14	-5	-3
C/C=C/c1cnc2c(c1)C(=O)N([C@@H](C)CO)C[C@@H](C)[C@@H](CN(C)C(=O)c1cccc(F)c1)O2	-1	-2	10	-5
CC(C)SCc1cc(N2CCCC2)nc(-c2ccccc2)n1	0	nt	26*	nt
C/C(=N\NC(=O)c1ccccc1O)c1cccc(NC(=O)c2ccccc2)c1	0	-2	3	-3
C[C@@H]1CN([C@H](C)CO)C(=O)c2cccc(NC(=O)Nc3ccc4c(c3)OCO4)c2O[C@@H]1CN(C)C(=O)Nc1ccccc1	0	25	11	-4
COc1ccc(NC(=O)N2[C@@H]3CNC[C@H]2C3c2ccc(/C=C/c3ccccc3)cc2)cc1 (stereo not given in full)	0	nt	25*	nt
CC(=O)NC1(C(F)(F)F)NC(=O)N(CCc2ccccc2)C1=O (stereo not given)	0	-18	16	2
C[C@@H]1CN([C@@H](C)CO)S(=O)(=O)c2ccc(/C=C/c3ccccc3)cc2O[C@@H]1CN(C)C(=O)NC1CCCC1	-1	93*	8	6
CCC(=O)Nc1ccc2c(c1)C(=O)N(C)C[C@@H](OC)[C@@H](C)CN(C(C)=O)[C@H](C)CO2	1	6	16	-1
COC(=O)[C@@H](Cc1ccccc1)NC(=O)CC[C@H]1O[C@@H](n2cc(C)c(=O)[nH]c2=O)C[C@@H]1O	0	-1	14	5
